Test results taken from ChEMBL document CHEMBL1122009, “Activated N-nitrosocarbamates for regioselective synthesis of N-nitrosoureas” (J Med Chem, 1982).
“And” between values parts separate entries of the source, which are not always exact repeats. Equal entries are not always repeated. The source made the active and inactive calls.

Columns and labels:
[1] = Acute LD50 of compound was evaluated on L1210 leukemia in mice when administered intraperitoneally; format: ADME, organism-based; details: mouse, in vivo, ip
Summary of the method: (§1)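 Adult B6D2F1 mice were inoculated ip with 10^5 L1210 leukemia cells on day 0. Compound in olive oil (2-150 mg/kg, ip) was given on day 1 and repeated on days 5 and 9 only in mice without signs of toxicity. Mortality was monitored daily, with autopsy to separate leukemic from toxic deaths. Acute LD50 was determined graphically.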

Mus musculus [2] = assay: Compound was tested for its antitumor activity on L1210 leukemia in mice at the dose of 50 mg/kg (i.p.); Not significant; format: functional, organism-based; design: dose 50 mg/kg
Mus musculus [3] = assay: Compound was tested for its antitumor activity on L1210 leukemia in mice at the dose of 8 mg/kg (i.p.); Not significant; format: functional, organism-based; design: dose 8 mg/kg
Mus musculus [4] = assay: Compound was tested for its antitumor activity on L1210 leukemia in mice at the dose of 20 mg/kg (i.p.); Not significant; format: functional, organism-based; design: dose 20 mg/kg
Mus musculus [5] = assay: Compound was tested for its antitumor activity on L1210 leukemia in mice at the dose of 3.2 mg/kg (i.p.); Not significant; format: functional, organism-based; design: dose 3.2 mg/kg
Summary of the method: (§2)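 B6D2F1 adult mice inoculated ip with 10^5 L1210 cells on day 0. Drug given ip in olive oil on day 1, repeated days 5 and 9 only in mice without toxicity signs. Daily mortality monitoring with autopsy to assign leukemic vs toxic death. Index I = T/C × 100 from median survival; active if I > 125 and Wilcoxon W test significant; ∞ means >50% cured.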

Mus musculus [6] = assay: Compound was tested for its antitumor activity on L1210 leukemia in mice at the dose of 8 mg/kg (i.p.); format: functional; details: route intraperitoneal; summary of the method: as §2
Mus musculus [7] = assay: Compound was tested for its antitumor activity on L1210 leukemia in mice at the dose of 20 mg/kg (i.p.); Toxic; format: functional, organism-based; design: dose 20 mg/kg; summary of the method: as §2
Mus musculus [8] = assay: Compound was tested for its antitumor activity on L1210 leukemia in mice at the dose of 3.2 mg/kg (i.p.); format: functional; details: route intraperitoneal; summary of the method: as §2
[9] = Acute LD50 of compound was evaluated on L1210 leukemia in mice; format: ADME, organism-based; details: mouse, in vivo; summary of the method: as §1
Mus musculus [10] = assay: Compound was tested for its antitumor activity on L1210 leukemia in mice at the dose of 5 mg/kg (i.p.); format: functional; details: route intraperitoneal; summary of the method: as §2
Mus musculus [11] = assay: Compound was tested for its antitumor activity on L1210 leukemia in mice at the dose of 60 mg/kg (i.p.); High percent value; format: functional, organism-based; design: dose 60 mg/kg; summary of the method: as §2
Mus musculus [12] = assay: Compound was tested for its antitumor activity on L1210 leukemia in mice at the dose of 90 mg/kg (i.p.); Toxic; format: functional, organism-based; design: dose 90 mg/kg; summary of the method: as §2
Mus musculus [13] = assay: Compound was tested for its antitumor activity on L1210 leukemia in mice at the dose of 10 mg/kg (i.p.); format: functional; details: route intraperitoneal; summary of the method: as §2
Mus musculus [14] = assay: Compound was tested for its antitumor activity on L1210 leukemia in mice at the dose of 10 mg/kg (i.p.); High percent value; format: functional, organism-based; design: dose 10 mg/kg; summary of the method: as §2
Mus musculus [15] = assay: Compound was tested for its antitumor activity on L1210 leukemia in mice at the dose of 20 mg/kg (i.p.); format: functional; details: route intraperitoneal; summary of the method: as §2
Mus musculus [16] = assay: Compound was tested for its antitumor activity on L1210 leukemia in mice at the dose of 2 mg/kg (i.p.); format: functional; details: route intraperitoneal; summary of the method: as §2
Mus musculus [17] = assay: Compound was tested for its antitumor activity on L1210 leukemia in mice at the dose of 2 mg/kg (i.p.); Not significant; format: functional, organism-based; design: dose 2 mg/kg; summary of the method: as §2
Mus musculus [18] = assay: Compound was tested for its antitumor activity on L1210 leukemia in mice at the dose of 30 mg/kg (i.p.); High percent value; format: functional, organism-based; design: dose 30 mg/kg; summary of the method: as §2
Mus musculus [19] = assay: Compound was tested for its antitumor activity on L1210 leukemia in mice at the dose of 30 mg/kg (i.p.); Toxic; format: functional, organism-based; design: dose 30 mg/kg; summary of the method: as §2
Mus musculus [20] = assay: Compound was tested for its antitumor activity on L1210 leukemia in mice at the dose of 20 mg/kg (i.p.); High percent value; format: functional, organism-based; design: dose 20 mg/kg; summary of the method: as §2

Q: Which LD50 [1] does the source give for `CN(N=O)C(=O)ON1C(=O)CCC1=O` here?
A: Its LD50 is 115 mg/kg.

Q: What about the T/C (Mus musculus [2]) of the same compound?
A: The T/C was “inactive”.

Q: And the T/C (Mus musculus [3])?
A: Its T/C is “inactive”.

Q: And the T/C (Mus musculus [4])?
A: Its T/C is “inactive”.

Q: Which results are given for `O=NN(CCCl)C(=O)Oc1ccc([N+](=O)[O-])cc1`?
A: LD50 [1]: 17 mg/kg; T/C (Mus musculus [3]): inactive; T/C (Mus musculus [5]): inactive

Q: With `O=NN(CCCl)C(=O)ON1C(=O)CCC1=O` as the compound, how does the LD50 [1] read?
A: Its LD50 is 36 mg/kg.

Q: What about the T/C (Mus musculus [6]) of the same compound?
A: Its T/C is 137%.

Q: And the T/C (Mus musculus [7])?
A: Its T/C is “Toxic”.

Q: And the T/C (Mus musculus [8])?
A: The T/C was 125%.

Q: Which LD50 [9] does the source give for `O=NN(CCCl)C(=O)NCCSSCCNC(=O)N(CCCl)N=O` [DITIOMUSTINE] here?
A: Its LD50 is 75 mg/kg.

Q: And the LD50 [1]?
A: The LD50 was 28 mg/kg.

Q: What about the T/C (Mus musculus [10]) of the same compound?
A: The T/C was 212% and 133%.

Q: What about the T/C (Mus musculus [11]) of the same compound?
A: Its T/C is “High percent value”.

Q: And the T/C (Mus musculus [12])?
A: The T/C was “Toxic”.

Q: And the T/C (Mus musculus [13])?
A: The T/C was 151%.

Q: What about the T/C (Mus musculus [14]) of the same compound?
A: Its T/C is “High percent value”.

Q: What about the T/C (Mus musculus [15]) of the same compound?
A: Its T/C is 228%.

Q: And the T/C (Mus musculus [16])?
A: Its T/C is 111%.

Q: What about the T/C (Mus musculus [17]) of the same compound?
A: The T/C was “inactive”.

Q: What about the T/C (Mus musculus [18]) of the same compound?
A: Its T/C is “High percent value”.

Q: What about the T/C (Mus musculus [19]) of the same compound?
A: The T/C was “Toxic”.

Q: What about the T/C (Mus musculus [20]) of the same compound?
A: The T/C was “High percent value”.
